Results on 92 compounds are retold here after PubChem BioAssay AID504383 (The Scripps Research Institute Molecular Screening Center, 2011).

Several values for one entry are separate records, joined by “and”; a condition that tells them apart may be missing. Equal entries are not always repeated. In all, about 2,500 compounds went through this assay and about 1,200 (48%) were called active.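 The calls were made as follows: active = mean activation above the low control average plus 3 SD, as set in the primary screen (cut at about 12% in these data); inactive = the rest.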 So high a share suggests a set chosen from earlier hits. The list shows a part of the results. The source holds several records for some structures; these can differ, active in one and inactive in another.

This assay deals with Troponin I, cardiac muscle (Homo sapiens) + Troponin T, cardiac muscle (Homo sapiens) + Troponin C, slow skeletal and cardiac muscles (Homo sapiens) (UniProt P19429+P45379+P63316). The assay can be described thus: cardiac RTF calcium sensitivity activators, confirmation, biochemical, IANBD-TnC fluorescence, triplicate (AID 504383).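 Also: 0% = DMSO at 0.472 mM calcium and 100% = DMSO at 2.9 mM calcium.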 Conditions: IANBD-labeled cardiac RTF, Ca2+ sensitivity fluorescence; at 7.2 µM; stronger effect = higher value; scaled from EC20 to saturating calcium; tested at EC20 calcium, 0.472 mM. The procedure, abridged:
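Assay system: labelled regulated thin filament protein complex; schedule: 15 min compound incubation with filaments at 25 °C; benchmarks: low control EC20 calcium, high control EC100 calcium; reagent: Ca2+ 0.472 mM, EC20 level; doses: one dose, 7.2 µM nominal; evaluation: fluorescence gain scaled between EC20 and EC100 calcium controls; signal: filament fluorescence intensity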
Regarding `Cc1c(O)c(=O)c2ccccc2n1C`, the activation is 16.4% (active).
The same measure for `Cc1ccc(C)c(N2CCN(C(=O)CN3C(=S)NC(C)(C)CC3C)CC2)c1` (configuration not stated): 42.4% (active); for `O=C(Nc1ccc2c(c1)OCO2)c1ccc2c(c1)OCO2`: 16.1% (active).
The figure for `CN(C)c1ccc(/C=C2\SC(=O)N(CC(O)Cn3c4ccccc4c4ccccc43)C2=O)cc1` (configuration not stated) is 14.3% (active); for `CCN(CC)c1ccc(/C=C(/C#N)C(=O)NC(C)C)o1` it is 9.75% (inactive).
The figure for `CCCN1C(=O)/C(=C\C=C2\N(CC)c3ccccc3C2(C)C)SC1=S` is 10.1% (inactive); for `CCOc1ccc(-n2c(SCC(=O)Nc3ccc(OC)cc3OC)nc3c(c2=O)SCC3)cc1` it is 13.3% (active).
As to `CC1CC(C)CN(CCOCCSc2ccccc2)C1` (configuration not stated), the activation was 76.1% (active).
On to `COc1ccccc1C(=O)n1nc(-c2ccccc2)nc1N`, for which the activation was 4.84% (inactive).
On to `O=C(c1ccncc1)N(Cc1ccccc1)Cc1nc2ccccc2c(=O)[nH]1`, for which the activation was 9.24% (inactive).
The figure for `CN(C)c1ccc(/C=C2\SC(=O)N(CCc3nnc(N)s3)C2=O)cc1` is 5.55% (inactive); for `Nc1c(C(=O)c2ccc(Cl)cc2)sc2nsc(SCCN3CCOCC3)c12` it is 12.7% (active).
The figure for `Cc1cccc(N2CCN(C(=O)Cn3nc(Cc4ccncc4)c4ccccc4c3=O)CC2)c1C` is 25.3% (active); for `COC1C/C(=N\O)C2OC(c3ccccc3)OCC2O1` (configuration not stated) it is 6.29% (inactive); for `C[C@H](CO)N1C[C@H](C)[C@@H](CN(C)Cc2ccncc2)Oc2c(NC(=O)c3ccncc3)cccc2C1=O` it is 16.5% (active).
The figure for `CCN1CC=C2C(C#N)=C(N)C(C#N)(C#N)[C@H](c3ccoc3)[C@H]2C1` is -0.65% (inactive); for `CCOC(=O)Cn1nc2sc3ccccc3n2c(=O)c1=O` it is 8.56% (inactive).
With `CCOc1nc(OCC)c2[nH]c(C(=O)O)c(Br)c2n1`, the activation is 4.87% (inactive).
The same measure for `CCN1CC=C2C(C#N)=C(N)C(C#N)(C#N)C(c3cc(Cl)ccc3Cl)C2C1` (configuration not stated): 253% (active); for `COc1ccc(OC)c(/C=N/N=C(\N)c2nonc2N)c1`: 18.5% (active); for `CCN(CC)c1ccc(/C=C(/C#N)C(=O)NCc2ccccc2)o1`: 3.76% (inactive).
The figure for `CCC(CC)C(=O)c1c[nH]c(C(=O)N2CCN(c3ccccc3F)CC2)c1` is 60.8% (active).
For `CCC(=O)Nc1nc2c(c(=O)[nH]1)CCCC2`, the activation was 4.12% (inactive).
Consider `COc1ccc(CCNC(=O)C2CC(c3c(Cl)cccc3Cl)=NO2)cc1` (configuration not stated), for which the activation is 7.74% (inactive).
The same measure for `CCSC1=N/C(=C\C=C2/Oc3ccccc3N2CC)C(=O)S1`: 31.9% (active); for `Cc1ccc(CNC(=O)CCn2cc(-c3ccc(C)cc3)nc2-c2ccncc2)cc1`: 57.1% (active); for `Fc1ccc(-c2[nH]ncc2CN(CC2CCC2)CC2CCCO2)c(F)c1` (configuration not stated): 46.1% (active).
As for `Cc1ccc(O)c(C(=O)c2cc(C#N)c(=O)n(-c3nccs3)c2)c1`, the activation is 8.02% (inactive).
On to `Cc1ccc(C2NC(=O)c3c(sc4c3CCN(C)C4)N2)o1` (configuration not stated), for which the activation is 12.6% (active).
The figure for `Cc1cc([N+](=O)[O-])nn1CC(=O)Nc1c(C)n(C)n(-c2ccccc2)c1=O` is 8.97% (inactive).
The same measure for `Cc1cc2nc3c(=O)n(C4CCCCC4)c(=O)[nH]c3nc2cc1N`: 17.8% (active).
The same measure for `CCCCC1OC2(C)OC(=N)C1(C#N)C(C#N)(C#N)C2c1ccccc1` (configuration not stated): 8.3% (inactive); for `CCOC(=O)/C(=C/C=C1\Sc2cc(OCC)c(OCC)cc2N1CC)C(C)=O`: 40% (active).
Consider `C=CCNC(=S)N(CC=C)C1CCS(=O)(=O)C1` (configuration not stated), for which the activation was 6.54% (inactive).
The same measure for `CC(=O)[C@H]1[C@H](C#N)C[C@H]2[C@@H]3CC=C4C[C@@H](O)CC[C@]4(C)[C@H]3CC[C@@]21C`: 45.3% (active).
The figure for `CCCC1OC23CCCCC2C(C#N)(C#N)C1(C#N)C(=N)O3` (configuration not stated) is 179% (active); for `Oc1[nH]c(=S)sc1/C=C1\C(c2ccccc2)=Nc2ccccc21` it is 10% (inactive); for `CSc1ccc(C2C(C(=O)c3ccco3)=C(O)C(=O)N2c2nnc(SC)s2)cc1` (configuration not stated) it is 29.2% (active).
Turning to `COc1ccccc1NS(=O)(=O)c1cc(NC(=O)CCNC(C)=O)ccc1N1CCCCC1`, the activation is 4.68% (inactive).
On to `CCOC(=O)c1ccc(NC(=O)c2cc3c(C)nn(-c4ccccc4Cl)c3s2)s1`, for which the activation is 16.9% (active).
The same measure for `Clc1ccc(-c2cn3nc4c(nc3n2)CCCC4)cc1`: 9.46% (inactive); for `CC(OC(=O)c1c2c(nc3ccccc13)/C(=C\c1ccc3c(c1)OCO3)CCC2)C(=O)Nc1ccc(S(N)(=O)=O)cc1` (configuration not stated): 3.14% (inactive).
The same measure for `O=C1NC(c2cccc([N+](=O)[O-])c2)Oc2ccccc21` (configuration not stated): 10.3% (inactive).
The figure for `CNc1ccc2c3c(cccc13)C(=O)N(C)C2=O` is 44.4% (active); for `c1ccc(CCC2=NCCn3cccc32)cc1` it is 15.8% (active); for `CCOc1ccc(NC(=O)C2CCN(S(=O)(=O)c3cccnc3)CC2)cc1` it is 0.88% (inactive).
On to `COc1cc([N+](=O)[O-])ccc1NC(=O)COC(=O)c1n[nH]c2ccccc12`, for which the activation was 6.72% (inactive).
The same measure for `c1ccc(-c2cnn3c(-c4ccccc4)c(-c4ccccc4)nc3n2)cc1`: 3.13% (inactive); for `O=C(COC(=O)C1CCCCC1)Nc1ccc([N+](=O)[O-])cc1`: 82.4% (active); for `Cc1cc2oc3ccc(NCCCn4ccnc4)cc3c(=O)c2cc1C`: 1.5% (inactive).
The figure for `O=C(c1ccc([N+](=O)[O-])cc1[N+](=O)[O-])n1cnc2ccccc21` is -1.33% (inactive).
In the case of `Cc1cc(O)c(CN(C)C)c2c1C(=O)/C(=C/c1ccco1)O2`, the activation was 8.55% (inactive).
The same measure for `CN(/N=C/c1ccc(-c2ccc([N+](=O)[O-])cc2)o1)c1ccccc1`: 30.8% (active); for `Cc1nc([N+](=O)[O-])c(Sc2nc3ccccc3n2C)n1Cc1ccccc1`: 46.8% (active).
For the compound `CC(=O)Nc1ccc(S(=O)(=O)N2CCN3CCCC3C2)cc1` (configuration not stated), the activation was 6.53% (inactive).
As for `COc1ccc(CCC(=O)N2CCc3ccccc32)cc1`, the activation was 6.5% (inactive).
The figure for `COc1cc(/C=C/C(=O)/C=C(O)/C=C/c2ccc(O)c(OC)c2)ccc1O` is 287% (active); for `Cc1cn(COC/C=C/c2ccccc2)c(=O)[nH]c1=O` it is 81.1% (active).
The figure for `COc1ccc(-c2nnc(SCC(=O)c3ccc[nH]3)n2-c2ccccc2)cc1` is 15.9% (active); for `CN(Cc1ccccc1)C(=O)c1[nH]cnc1C(=O)NCc1ccccc1` it is 59.9% (active); for `C=CCn1cccc(C(=O)Nc2ccc(OC)c(Cl)c2)c1=O` it is 7.57% (inactive).
As to `O=C(O)CN1C(=O)/C(=C\c2cn(CC(=O)N3CCOCC3)c3ccccc23)SC1=S`, the activation is 16.6% (active).
The figure for `Cc1ccc(S(=O)(=O)N2CCOCC2)cc1NC(=O)CSc1nccn1C` is 11.4% (inactive).
In the case of `C=CCn1c(O)c(CN2CCN(Cc3ccccc3)CC2)c(C)c(C#N)c1=O`, the activation is 3.99% (inactive).
As to `COc1ccc(C(=O)N/N=C/c2sc3ccccc3c2O)cc1`, the activation was 14.3% (active).
As for `S=c1[nH]nc(-c2ccc(Cl)cc2)n1-c1ccc2c(c1)OCCO2`, the activation is 136% (active).
The figure for `O=C(CSC1=NS(=O)(=O)c2ccccc2N1)N1CCCCC1` is 68.3% (active); for `c1ccc2c(c1)CCCN2Cc1nnc2n1CCCCC2` it is 92% (active).
The same measure for `CC(=O)C1=C(C)N(Cc2ccccc2)C(=O)N[C@@H]1c1cccc(C(F)(F)F)c1`: 8.59% (inactive); for `CCOC(=O)CNc1ccc2c(c1)OCO2`: 15.4% (active).
As for `COc1[nH]c(/N=C/c2ccccc2)c(C#N)c1C#N`, the activation was 7.9% (inactive).
The figure for `C=C[C@@](C)(O)CC[C@@H]1[C@@]2(C)CCCC(C)(C)[C@@H]2CC[C@@]1(C)O` is 6.12% (inactive).
The figure for `Cc1onc(-c2c(F)cccc2Cl)c1C(N)=S` is 25.8% (active); for `COc1ccc(N=Cc2sc(O)c3ccccc23)cc1` it is 152% (active).
The same measure for `C[n+]1c2cc(N)ccc2cc2ccc(N)cc21`: 6.45% (inactive) and 14.5% (active).
As for `CCOc1ccc2nc3cc(NCc4ccc(OC)cc4)ccc3c(N)c2c1`, the activation is 4.24% (inactive).
As for `CCOc1nnc(C)c2c(C)n(-c3cccc(Cl)c3)nc12`, the activation is 5.31% (inactive).
As to `Fc1ccc(C2=CC(c3ccco3)n3ncnc3N2)cc1` (configuration not stated), the activation is 18.9% (active).
The figure for `CCOC(=O)/C(C#N)=C\C=C1C=CN(C)C=C1` is 8.19% (inactive); for `O=C1CCCC(=NNC(=O)c2cc3ccccc3cc2O)C1` it is 8.36% (inactive).
On to `CC(C)Oc1ccc(/C(O)=C2/C(=O)C(=O)N(CCN3CCNCC3)C2c2cccc([N+](=O)[O-])c2)cc1` (configuration not stated), for which the activation was 6.36% (inactive).
The figure for `CCN(CC)c1ccc(/C=C2\C(=N)N3N=C(CC(=O)N4CCOCC4)SC3=NC2=O)cc1` is 16.5% (active); for `CCO/C=C1\N=C(c2ccc(F)cc2)OC1=O` it is 4.72% (inactive).
Turning to `Cc1nn(Cc2c(F)c(F)c(F)c(F)c2F)c(C)c1NC(=O)c1nn(C)c(C)c1Br`, the activation is 9.42% (inactive).
The figure for `O=C(CSc1n[nH]c(-c2cccs2)n1)N1CCOCC1` is 3.55% (inactive).
For `CCCCOc1cccc(C2C(C(=O)c3cccs3)=C(O)C(=O)N2Cc2cccnc2)c1` (configuration not stated), the activation was -3.36% (inactive).
The figure for `Cc1cc[n+](-c2[nH]c(=O)sc2/C=N/NC([S-])=Nc2ccccc2)cc1C` is 6.12% (inactive); for `CC[C@@]1(O)C(=O)OCc2c1cc1n(c2=O)Cc2cc3c(CN(C)C)c(O)ccc3nc2-1` it is 22.4% (active).
For the compound `O=C(c1ccc(=O)[nH]c1)N(Cc1ccco1)C1(C(=O)NC2CCCCC2)CCCCC1`, the activation is 8.99% (inactive).
For `COc1cccc(CN2CCNC(=O)C2CC(=O)N(C)Cc2cnccn2)c1OC` (configuration not stated), the activation is 7.66% (inactive).
The same measure for `O=C(NCC(=O)N(Cc1cccs1)C(C(=O)NC1CCCCC1)c1ccncc1)c1ccco1` (configuration not stated): 3.25% (inactive); for `O=c1nc2c(O)cccn2c2c1c(=O)[nH]c1ccccc12`: 11.7% (active).
